Shown is part of a subset that was picked to be rich in hits.
697 NFkB inh: inhibitors of the PMA/ionomycin-induced NF-kB reporter in 697 B cells; inhibition, % at 4 µM; hit rate 0.33% among 330,000; 697 B-cell NF-kB luciferase reporter, 16 h; in the data active = inhibition above about 35%
UPR CHOP act: apoptotic UPR (CHOP) activation. CHO-CHOP luciferase reporter, luminescence; percent of tunicamycin response over DMSO baseline. hit rate 0.34% among 330,000. activation, % at 10 µM;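 active = at 10 µM dose, activation of 40% or more, normalized to positive control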
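System: CHO-CHOP luciferase reporter cell line | Buffer or medium: F12 medium containing 10% fetal bovine serum | Doses: One dose, 10 µM in 0.5% DMSO | Times: 6 h compound exposure at 37 °C after overnight seeding | Signal: Luciferase luminescence | Read-out: % activation vs tunicamycin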
CHOP inhibitor: blocks CHOP induction under ER stress; CHO-K1 CHOP-promoter luciferase, tunicamycin-induced, 15-18 h; inhibition, % at 10 µM; hit rate 3.8% among 220,000;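 active = compounds that reduced the stress-induced luciferase reporter signal by more than about 70% of percent inhibition, limit read from the data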
UPR XBP1 act: adaptive UPR (XBP1) activation. hit rate 0.33% among 330,000. activation, % at 20 µM. CHO-XBP1 luciferase reporter, IRE1-XBP1 UPR activation, luminescence; percent of tunicamycin response, DMSO as zero;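 active = versus positive control, 20 µM dose yields 30% or more activation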
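Material: CHO-XBP1 cells stably carrying IRE1-XBP1-driven luciferase reporter | Medium: F12 with 10% serum | Compound dosing: 20 µM single concentration, DMSO 1% | Incubation: Overnight seeding at 37 °C, 6 h compound treatment at 37 °C | Detection: Steady-Glo luminescence read | Read-out basis: % activation of reporter signal versus tunicamycin and DMSO controls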
Jurkat NFkB inh: lowers PMA/ionomycin-induced NF-kB signal in Jurkat cells | inhibition, % at 4 µM | AID 435003 | hit rate 0.53% among 330,000 | PMA/ionomycin-induced NF-kB luciferase reporter, luminescence; in the data active = inhibition above about 50%
Large screens that a line does not name were inactive.

O=C(NC1CCCCC1)N(C1=NCCCCC1)c1ccc(Br)cc1	none
CCCCCCOc1ccc(N2C(=O)CC(S/C(N)=N/N=C(\C)c3cccs3)C2=O)cc1 (stereo not given)	CHOP inhibitor 88
CCOC(=O)C1CCN(CC(O)COc2ccc(C(C)(C)CC)cc2)CC1 (stereo not given)	CHOP inhibitor 93
O=C(Nc1cccc(F)c1)c1c(F)c(F)c(F)c(F)c1F	CHOP inhibitor 79
CCN(CC)CCCNC(=O)c1ccc2c(SCC(=O)O)c3c(nc2c1)CCC3	none
Cc1nc(N2CCC(C)CC2)c2c(C)c(C(=O)Nc3ccc(C)c(F)c3)sc2n1	CHOP inhibitor 71
Cc1ccc(C(O)(c2ccccc2)c2ccccc2C(C)N(C)C)c(C)c1 (stereo not given)	CHOP inhibitor 96
COc1ccc(N2CCN(C(=O)CCCOc3cc(=O)n(C)c4ccccc34)CC2)cc1	none
CC1C(c2ccccc2)N(C)C(c2ccccc2)CC1(O)c1ccc(F)cc1 (stereo not given)	CHOP inhibitor 84.8 (no result: 697 NFkB inh, UPR CHOP act, UPR XBP1 act, Jurkat NFkB inh)
N#C/C(=C(/O)COC(=O)CSc1ccc(Cl)cc1)c1nc2ccccc2[nH]1	CHOP inhibitor 82
CCOC(=O)C[C@H]1c2cc(F)ccc2S(=O)(=O)N1Cc1ccc(OC)cc1	none (no result: CHOP inhibitor)
O=c1[nH]nc(CNc2ccc(O)cc2)c2ccccc12	none
Cc1onc(-c2ccccc2)c1C(=O)NC(=S)NNC(=O)c1ccccc1O	CHOP inhibitor 77.5
Cc1ccc2nc(/C(C#N)=C\c3cc(C)n(-c4cccc([N+](=O)[O-])c4)c3C)[nH]c2c1	none
Cc1cc(C)c(S(=O)(=O)NCc2ccc3c(c2)cc(C)n3C)c(C)c1	CHOP inhibitor 71
O=c1cc(NCc2ccco2)[nH]c(=O)n1-c1ccc(Br)cc1	CHOP inhibitor 82.2
CN(CC(=O)Nc1c(Cl)cccc1Cl)C(=O)c1ccc2ccccc2n1	none (no result: CHOP inhibitor)
CCCCC1(Cc2ccc([N+](=O)[O-])cc2)C(=O)N(c2ccccc2)N(c2ccccc2)C1=O	CHOP inhibitor 77
COc1ccc(-c2sc(C(=O)c3ccc(Cl)cc3Cl)cc2CC(=O)O)cc1	none (no result: CHOP inhibitor)
CCOc1ccc(N(CC(=O)NCc2ccco2)C(=O)CCC(=O)Nc2ccccn2)cc1	none (no result: CHOP inhibitor)
N#Cc1c(Nc2ccc(F)cc2)sc(C(=O)c2ccc(F)cc2)c1N	CHOP inhibitor 76
Nc1nc(/C=C/c2cccnc2)nc(-c2ccccc2O)n1	none
Cc1sc(NC(=O)c2cc(-c3ccccc3)nc3ccccc23)c(C(N)=O)c1C	none
Cc1ccc(NC(=O)c2csc(-c3ccccc3)c2C)cc1	CHOP inhibitor 100.2 (no result: 697 NFkB inh, UPR CHOP act, UPR XBP1 act, Jurkat NFkB inh)
S=C(Nc1ccc(Cc2ccncc2)cc1)Nc1cccc(Cl)c1	none
CCn1c(=O)cc(SCC(=O)N2CCN(Cc3ccc4c(c3)OCO4)CC2)c2ccccc21	none
CCCCC(=O)NS(=O)(=O)c1ccc(NS(C)(=O)=O)cc1	none
Cc1cc(C)nc(SCc2ccc(C(=O)N/N=C/c3ccc(C(=O)O)cc3)cc2)n1	none
Cc1ccc(-c2cc(C(=O)N/N=C\c3cnn(C)c3C)c3ccccc3n2)cc1C	none
COC(=O)C1=C(CSc2nc3ccccc3o2)NC(=O)NC1c1cc(C)ccc1C (stereo not given)	CHOP inhibitor 80
C=CCSc1nc2ccccc2c(=O)n1Cc1ccccc1	CHOP inhibitor 87
Cc1ccc(C(=O)Nc2cc3c(oc2=O)CCCC3=O)cc1	none
CCCCCCN(C(=O)CCl)c1ccccc1	none
O=C(N/N=C/c1cccc(O)c1)NC1CCCCC1	none
OC(CNCCC1C=Nc2ccccc21)Cn1c2ccc(Cl)cc2c2cc(Cl)ccc21 (stereo not given)	CHOP inhibitor 109 (no result: 697 NFkB inh, UPR CHOP act, UPR XBP1 act, Jurkat NFkB inh)
CC(c1ccccc1C(O)c1ccccc1)N(C)C (stereo not given)	none
Cc1ccccc1Cn1c(=O)n(CCC(=O)NCc2ccc3c(c2)OCO3)c(=O)c2ccccc21	CHOP inhibitor 87.5
Nc1cc(-c2ccc(Br)cc2)nc2cc(-c3ccccc3)nn12	CHOP inhibitor 81.8
CCCCCCn1c(SCC(=O)Nc2cc(C)on2)nc2ccccc2c1=O	CHOP inhibitor 75
COc1ccc(S(=O)(=O)N2CCC(Cc3ccccc3)CC2)cc1NC(C)=O	none (no result: CHOP inhibitor)
CCn1cc(C(=O)O)c(=O)c2cc(F)c(N3CCN(S(=O)(=O)c4ccc(Br)cc4)CC3)cc21	CHOP inhibitor 76.5
O=C1C(C=Nc2ccc(F)cc2)=C(O)c2ccccc21	none
O=C(CSc1nc2ccccc2c(=O)n1Cc1ccc(F)cc1)NCc1cccs1	CHOP inhibitor 82
Oc1ccc(C=Nc2ccccc2-c2nc3ccccc3[nH]2)cc1	none
C=CCNC(=O)C1CCN(S(=O)(=O)c2cccs2)CC1	none (no result: CHOP inhibitor)

Source: PubChem (several laboratories)
